Experimental data taken from ChEMBL document CHEMBL1158936, “New avarone and avarol derivatives from the marine sponge Dysidea cinerea” (J Nat Prod, 1991).
≈ marks a conversion by molar mass, not a printed value. Calls of active or inactive are those of the source. The calls are words filed in the database; no cut-off is given here.

Columns and labels:
[1] = target: Human immunodeficiency virus type 1 reverse transcriptase (Human immunodeficiency virus 1) (UniProt Q72547); experiment: Inhibition of HIV1 reverse transcriptase
[2] = test system: P388; experiment: Cytotoxicity against mouse P388 cells; format: functional, cell-based
How it was run: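 P388 mouse leukemia cells; cytotoxicity reported as IC50 in μg/ml.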

[3] = test system: Candida albicans; experiment: Antimicrobial activity against Candida albicans; format: functional

Row | Compound | Activity [1] | MIC [3] | IC50 [2]
1 | CC1=CCC[C@H]2[C@](C)(CC3=CC(=O)C=C(O)C3=O)[C@@H](C)CC[C@]12C | Active | 12.5 mg/L (≈ 38.1 µM) | 0.6 mg/L (≈ 1.83 µM)
2 | COC1=CC(=O)C(C[C@]2(C)[C@@H](C)CC[C@]3(C)C(C)=CCC[C@@H]23)=C(O)C1=O | Active |  | > 20 mg/L
3 | CC(=O)OC1=C(C[C@]2(C)[C@@H](C)CC[C@]3(C)C(C)=CCC[C@@H]23)C(=O)C=CC1=O | inactive |  | 10 mg/L (≈ 27 µM)

Continued, in another order:

Row | Activity [1] | MIC [3] | Compound | IC50 [2]
4 | inactive |  | CC1=CCC[C@H]2[C@](C)(Cc3c(O)ccc(O)c3O)[C@@H](C)CC[C@]12C | 
5 | inactive | 12.5 mg/L (≈ 33.6 µM) | CC(=O)Oc1c(O)ccc(O)c1C[C@]1(C)[C@@H](C)CC[C@]2(C)C(C)=CCC[C@@H]12 | < 0.6 mg/L
6 | Active | 50 mg/L (≈ 145 µM) | CC1=CCC[C@H]2[C@](C)(CC3=C(O)C(=O)C=C(O)C3=O)[C@@H](C)CC[C@]12C | 1.2 mg/L (≈ 3.48 µM)
